This excerpt belongs to a sample that is enriched for hits.
CHOP inh: blocks CHOP induction under ER stress; CHO-K1 CHOP-promoter luciferase, tunicamycin-induced, 15-18 h; inhibition, % at 10 µM; 220,000 compounds, 3.8% hits; AID 2732;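 active = compounds that reduced the stress-induced luciferase reporter signal by more than about 70% of percent inhibition, limit read from the data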;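 note: 0% = tunicamycin plus vehicle and 100% = wells without tunicamycin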
B2AR ag: human beta-2 adrenergic receptor agonism by FAP | 340,000 compounds, 0.43% hits | AID 504454 | response, % (test concentration not listed) | Am2.2-beta2AR cells, FAP receptor internalization, flow cytometry;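 active = response above a set limit, near 3 SD of response in nonfluorescent compounds, cut at about 42% in these data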
Dynein transport: dynein cargo transport inhibition. 3617.4 mouse cells, GR-EGFP nuclear translocation imaging; test concentration mostly 20 µM; stimulated with dexamethasone, 1 µM; active compounds read low. z-score, hits read low. 220,000 compounds, 0.47% hits;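 active = plate z-score of nuclear minus cytoplasmic receptor signal below a set negative limit, without overly bright fluorescence or cell loss, cut at about -3.5 in these data, passing the limit was not always enough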;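 note: z-score of nuclear minus cytoplasmic ring GR-EGFP intensity difference per well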
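Buffer or medium: tet-free, stripped-serum medium; Also added: dexamethasone, 1.0 µM final; Technique: high-content fluorescence imaging after fixation; Times: 48 h induction, 1 h compound, 30 min dex at 37 °C; Read-out: per-cell GR-EGFP intensity, nucleus versus surrounding cytoplasmic ring, well-averaged.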
XBP1 UPR activ: activators of adaptive arm of unfolded protein response (XBP1); CHO-XBP1 luciferase reporter, IRE1-XBP1 UPR activation, luminescence; percent of tunicamycin response, DMSO as zero; activation, % at 20 µM; 330,000 compounds, 0.33% hits; AID 463104;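 active = versus positive control, 20 µM dose yields 30% or more activation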;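 note: 100% = tunicamycin at 10 µg/mL and 0% = DMSO only wells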
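Material – CHO cell line with stable XBP1 luciferase reporter · Buffer or medium – F12 plus 10% FBS · Compound – single point, 20 µM final compound, 1% DMSO · Schedule – 16-18 h cell attachment at 37 °C, then 6 h compound exposure · Signal – Steady-Glo luminescence read · Benchmarks – high control tunicamycin 10 µg/mL final, low control DMSO vehicle only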
pCIP destab: compounds decreasing mouse p/CIP protein stability; decrease of EGFP signal, % at 10 µM; 290,000 compounds, 0.01% hits; F442A p/CIP-EGFP cells, EGFP fluorescence, 16 h; AID 1984;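 active = EGFP signal decrease of at least 30% at 10 µM or well 3 SD below plate mean, unless failing retest; inactive = the rest, including hits failing retest or dose response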
Target sequence (Q05BA5 1-1403): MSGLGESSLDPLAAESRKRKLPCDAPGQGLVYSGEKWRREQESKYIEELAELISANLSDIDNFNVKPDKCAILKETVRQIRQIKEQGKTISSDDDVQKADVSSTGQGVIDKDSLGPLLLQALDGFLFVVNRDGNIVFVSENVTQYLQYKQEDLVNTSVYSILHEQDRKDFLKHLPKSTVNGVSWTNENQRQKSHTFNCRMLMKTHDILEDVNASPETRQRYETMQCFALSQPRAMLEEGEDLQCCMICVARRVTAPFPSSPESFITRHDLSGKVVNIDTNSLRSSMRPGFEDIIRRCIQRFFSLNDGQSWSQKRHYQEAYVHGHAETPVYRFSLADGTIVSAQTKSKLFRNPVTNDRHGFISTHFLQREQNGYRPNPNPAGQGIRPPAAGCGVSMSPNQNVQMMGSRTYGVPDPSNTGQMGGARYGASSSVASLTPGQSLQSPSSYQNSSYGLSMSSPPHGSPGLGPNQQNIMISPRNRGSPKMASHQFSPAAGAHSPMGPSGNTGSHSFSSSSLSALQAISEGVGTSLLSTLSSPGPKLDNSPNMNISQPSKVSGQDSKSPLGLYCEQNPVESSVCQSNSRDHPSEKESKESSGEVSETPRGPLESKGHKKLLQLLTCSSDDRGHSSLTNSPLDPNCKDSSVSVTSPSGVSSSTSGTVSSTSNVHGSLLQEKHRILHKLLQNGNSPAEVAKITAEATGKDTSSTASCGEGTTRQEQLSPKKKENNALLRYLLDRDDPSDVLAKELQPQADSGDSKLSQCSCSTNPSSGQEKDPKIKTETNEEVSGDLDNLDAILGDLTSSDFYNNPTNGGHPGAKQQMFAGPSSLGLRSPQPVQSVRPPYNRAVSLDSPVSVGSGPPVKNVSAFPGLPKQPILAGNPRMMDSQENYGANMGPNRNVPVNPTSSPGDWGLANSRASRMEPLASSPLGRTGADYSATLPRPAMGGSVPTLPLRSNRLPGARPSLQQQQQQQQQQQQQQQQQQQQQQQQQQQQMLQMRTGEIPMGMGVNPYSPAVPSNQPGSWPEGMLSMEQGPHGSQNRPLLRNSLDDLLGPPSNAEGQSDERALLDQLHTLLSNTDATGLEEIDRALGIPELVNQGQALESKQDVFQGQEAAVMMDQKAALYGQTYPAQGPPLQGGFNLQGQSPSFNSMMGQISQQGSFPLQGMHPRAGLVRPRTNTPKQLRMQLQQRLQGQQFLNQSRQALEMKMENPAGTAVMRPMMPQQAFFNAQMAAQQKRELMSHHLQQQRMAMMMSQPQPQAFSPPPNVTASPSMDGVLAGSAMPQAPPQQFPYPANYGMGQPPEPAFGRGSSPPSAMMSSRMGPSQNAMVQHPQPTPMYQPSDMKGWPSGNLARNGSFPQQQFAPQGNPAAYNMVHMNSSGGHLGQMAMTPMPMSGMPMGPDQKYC
UPR CHOP act: activators of apoptotic arm of unfolded protein response (CHOP) | activation, % at 10 µM | CHO-CHOP luciferase reporter, UPR activation, luminescence; percent of tunicamycin response over DMSO baseline | 330,000 compounds, 0.34% hits;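 active = at 10 µM dose, activation of 40% or more, normalized to positive control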;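 note: 100% = tunicamycin at 10 µg/mL and 0% = DMSO alone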
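System: CHO-CHOP luciferase reporter cell line; amount: 500 cells/well; buffer or medium: F12 medium containing 10% fetal bovine serum; incubation: 6 h compound exposure at 37 °C after overnight seeding; measured by: luciferase luminescence after 10 min with Steady-Glo reagent; evaluation: % reporter activation, DMSO baseline versus tunicamycin full activation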
CHOP inh conf: confirmation of CHOP induction inhibitors; inhibition, % at 10 µM; shares compounds with CHOP inh; CHO-CHOP promoter luciferase reporter, tunicamycin-induced, luminescence; 2,100 compounds, 45% hits; AID 504437;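 active = mean of three repeat readings of reporter signal inhibition above a set limit, cut at about 70% in these data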;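 note: 0% = tunicamycin plus vehicle and 100% = wells lacking tunicamycin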
UPR CHOP confirm: confirmation of apoptotic unfolded protein response (CHOP) activators; shares compounds with UPR CHOP act; CHO-CHOP cells, CHOP-luciferase reporter luminescence; percent of tunicamycin response, DMSO as zero; activation, % at 10 µM; 1,000 compounds, 64% hits; in the data active = activation above about 33%;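 note: 0% = DMSO wells and 100% = tunicamycin 10 µg/mL wells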
UPR XBP1 confirm: adaptive UPR (XBP1) activation, confirmed; AID 485299; 1,000 compounds, 63% hits; activation, % at 20 µM; shares compounds with XBP1 UPR activ; CHO-XBP1 IRE1-XBP1 luciferase reporter, luminescence;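 active = reporter signal at least 30% of the positive control's activation in two or more of four replicate wells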;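 note: plate controls were DMSO negative control for no effect and tunicamycin 10 µg/mL positive control for full effect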
B2AR ag CP1: agonists of human beta-2 adrenergic receptor | shares compounds with B2AR ag | Am2.2-beta2AR cells, FAP surface receptor, flow cytometry; active compounds read low | percent response (surface receptor), % at 10 µM | 1,100 compounds, 25% hits | AID 540358;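 active = surface receptor percent response at or below 58%, roughly 3 SD from nonfluorescent compounds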
B2AR FAP counter: fluorescence artifact in beta-2AR agonist FAP counterscreen; shares compounds with B2AR ag; Am2.2 cells, FAP fluorogen flow cytometry; active compounds read low; calls only at 10 µM; 1,100 tested, under 10 active;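 active = percent response below a set limit in fluorescence channel 1 and below 50% in channel 8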
Starred values were filed as active, the others as inactive; i = inactive; . = no result shown.

SMILES	CHOP inh	B2AR ag	Dynein transport	XBP1 UPR activ	pCIP destab	UPR CHOP act	UPR CHOP confirm	others
CC(C)(C)c1onc(OCP(=O)(O)O)c1CC(N)C(=O)O (stereo unspecified)	-8	.	.	.	.	.	.
CC(OC(=O)CCCC(=O)Nc1ccc(F)cc1)C(=O)c1ccccc1 (stereo unspecified)	.	-15	.	-5	1	0	.
C/C(=N\NC(=O)c1cccc2ccccc12)c1ccccn1	.	10	.	1	-6	332*	339*
CC(=O)N/C(=N\c1nc(C)cc(C)n1)Nc1ccc(Cl)cc1Cl	.	-3	.	-3	-2	49*	0
NC(=O)CC(NC(=O)Cc1cccc2ccccc12)c1ccc(NC2CCCC2)c([N+](=O)[O-])c1 (stereo unspecified)	.	-5	.	.	.	.	.
OC(CNCC(c1ccc(Cl)cc1Cl)c1c[nH]c2ccccc12)c1ccccc1 (stereo unspecified)	107*	23	1.9	5	-3	9	.	CHOP inh conf=125*
NC(=S)n1[nH]c(-c2ccc([N+](=O)[O-])cc2)c(N=Nc2ccc(Cl)cc2)c1=O	107*	2	2.3	.	-11	.	.	CHOP inh conf=114*;B2AR ag CP1=103;B2AR FAP counter=i
N#Cc1cc([N+](=O)[O-])c(-n2nnc3ccccc32)c([N+](=O)[O-])c1	107*	55*	-1	-6	7	122*	74*	CHOP inh conf=24;B2AR ag CP1=103;B2AR FAP counter=i
COc1c(Br)cc(Br)cc1/C=N/NC(=O)c1ccncc1	23	-5	-0.78	-2	-7	0	.
O=C1CSC(=Nc2ccc(Cl)cc2)N1	.	0	.	-7	4	1	.
CCOC(=O)C(=CNc1cc(C)nn1-c1ccc(Cl)cc1)C(=O)OCC	104*	-20	0.53	-2	-6	4	.	CHOP inh conf=14
N=c1n(CC(=O)c2ccc([N+](=O)[O-])cc2)c2ccccc2n1Cc1ccc(Cl)cc1	105*	91*	0.95	165*	-9	35	.	CHOP inh conf=122*;UPR XBP1 confirm=59*;B2AR ag CP1=37*;B2AR FAP counter=i
CCCCCCCC(=O)N/N=C/c1ccc(Br)cc1	97*	-1	-0.84	0	-7	0	.	CHOP inh conf=132*
O=C1CC(c2ccccc2Cl)CC(O)=C1C=Nc1ccccc1 (stereo unspecified)	103*	-17	-0.7	24	-15	37	.	CHOP inh conf=104*
COc1cc2nc(N3CCN(C(=O)C4COc5ccccc5O4)CC3)nc(N)c2cc1OC (stereo unspecified)	23	7	-0.59	-2	-7	1	.	B2AR ag CP1=100;B2AR FAP counter=i
CC(C)COC(=O)c1cccc2c1-c1ccccc1/C2=N\O	101*	2	-0.39	0	-8	-1	.	CHOP inh conf=64
NCCNc1ccc([N+](=O)[O-])c(Sc2nc3ccccc3[nH]2)c1	18	-1	-0.26	-1	-11	3	.
Cc1ccc(Nc2nc(-c3c(C)nc4ncccn34)cs2)cc1	-27	27	-0.28	10	-2	1	.
COCc1cc(C)nc(SCC(=O)Oc2ccccc2)c1C#N	27	-2	-0.6	-1	5	0	.
CC1=C(CC/C(C)=N/NC(N)=S)C(C)(C)CCC1	29	4	0.26	58*	-8	151*	48*	UPR XBP1 confirm=55*
CCOC(=O)C1=CN(CC)S(=O)(=O)NC1c1ccc(C(F)(F)F)cc1 (stereo unspecified)	.	-2	.	3	.	3	.
Cc1cc(N2CCOCC2)nc2ccc(NC(=S)N3CCN(c4ccccc4)CC3)cc12	101*	-10	1.2	0	4	9	.	CHOP inh conf=-13
Cc1cccc2c1NC(=O)C2(c1ccc(O)cc1)c1ccc(O)cc1	21	19	-0.47	-2	-8	-3	.
O=S(=O)(Nc1cccc2cccnc12)c1ccc(S(=O)(=O)N2CCCC2)cc1	-33	29	-0.27	-7	5	134*	99*
C/C(=N\NC(=O)c1cccc(Br)c1)c1ccccn1	.	1	.	7	-3	535*	449*
SMILES	CHOP inh	B2AR ag	Dynein transport	XBP1 UPR activ	pCIP destab	UPR CHOP act	UPR CHOP confirm	others
COc1ccc(OC)c(NC(=O)c2ccc3c(=O)n(CCc4ccccc4)c(=S)[nH]c3c2)c1	100*	-4	-0.13	36*	-8	46*	7	UPR XBP1 confirm=16
COc1cc(C(=O)Oc2c(CN3CCOCC3)cc(Cl)c3cccnc23)cc(OC)c1OC	29	-14	-0.71	24	-8	62*	56*	B2AR ag CP1=98;B2AR FAP counter=i
O=c1cc(-c2ccco2)oc2c1ccc1ccccc12	17	3	-0.87	0	-15	1	.
O=c1c(Cc2ccc(F)cc2)c(O)ccn1Cc1ccc(F)cc1	8	0	0.0049	11	-2	-1	.
CCn1c(CNS(=O)(=O)c2ccc(Br)cc2)nnc1SC	.	13	.	-3	6	-1	.
Cc1ccc(C)c(NC(=S)c2ccccn2)c1	-121	-2	-0.56	33*	-1	125*	112*	UPR XBP1 confirm=13;B2AR ag CP1=114;B2AR FAP counter=i
COc1cc2nc(=S)n3[nH]c(COc4ccccc4C)nc3c2cc1OC	-36	1	2.4	-1	-4	0	.
O=C(O)c1ccc(N2C(=O)/C(=C/c3ccc(-c4ccc([N+](=O)[O-])cc4)o3)C=C2c2ccccc2)cc1	12	-195	-1.5	57*	-1	44*	20	UPR XBP1 confirm=80*
CCOC(=O)c1ccc(NC(=O)Cn2nnc(-c3ccccc3C)n2)cc1	54	-6	2	0	-8	3	.	B2AR ag CP1=121;B2AR FAP counter=i
NC(=O)[C@@H]1CC2(CC(c3cccc(NC(=O)[C@H]4CCC(=O)N4)c3)=NO2)CN1C(=O)COc1ccc(Cl)cc1 (stereo partly specified)	-7	-3	-0.22	0	2	-2	.
Oc1oc(-c2ccccc2)nc1C=Nc1ccccc1	-32	-7	-0.72	3	-19	3	.

Screening results: PubChem BioAssay, several laboratories
